Laboratory results as given in PMC6852655 (International Journal of Cancer, 2019).

Experiments:
[1] = In vivo metabolic stability, mouse blood 5 min pi, without or with PA; parameters: species or system Swiss albino mice; conditions: peripheral mouse blood, HPLC; for Intact radiopeptide, 5 min pi (+ phosphoramidon): PA coinjected, n=2; for Intact radiopeptide, 5 min pi: radioligand alone, n=3
Outline: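 Healthy male Swiss albino mice (30 ± 5 g) were injected with the 177Lu-labelled test peptide alone (n = 3) or with coinjected phosphoramidon (n = 2). Blood was collected at 5 min pi and analysed by HPLC radiochromatography for the percentage of intact radioligand.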

PC-3 xenografts [2] = experiment: Experimental in vivo therapy; parameters: species or system BALB/c nu/nu mice
PC-3 xenografts [3] = experiment: Biodistribution over time; assay type: in vivo, BALB/c nu/nu mice; conditions: 24 hr pi vs peak at 1 hr pi, 100 pmol
Outline: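 PC-3-xenografted BALB/c nu/nu mice received the 177Lu-labelled test peptide (80 kBq, 100 pmol/animal, 100 μl) with coinjected NEP inhibitor phosphoramidon. Animals were euthanized at 0.5, 1, 2, 4, 24, 48 and 90 hr pi, and tumour and organ activity uptake were measured.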

PC-3 xenografts [4] = experiment: Dosimetry estimates; parameters: species or system BALB/c nu/nu mice; conditions: per 60 MBq treatment cycle (200 pmol)
Outline: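 Organ absorbed doses were estimated for a 100 pmol injection of the 177Lu-labelled test peptide. The estimate used time-course biodistribution data from PC-3-xenografted nude mice and a MOBY-phantom dosimetry model. Other peptide masses were scaled by the ratio of 1 hr uptake at 50–250 pmol to the 100 pmol 1 hr uptake; uptake versus mass was fitted with exponential curves. Doses were expressed per 60 MBq cycle.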

PC-3 xenografts [5] = experiment: Influence of PA coinjection on biodistribution; assay type: in vivo, BALB/c nu/nu mice; conditions: 1 hr pi
PC-3 xenografts [6] = experiment: Influence of injected peptide dose on biodistribution; assay type: in vivo, BALB/c nu/nu mice; conditions: 750 pmol in comparison to 50 pmol, 1 hr pi
Outline: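 PC-3-xenografted BALB/c nu/nu mice (17 ± 2 g; tumours 0.19 ± 0.06 g) were injected with 80 kBq of the 177Lu-labelled test peptide at a total peptide dose of 50, 100, 250, 500 or 750 pmol/animal, with phosphoramidon coinjection. Tumour and organ uptake were measured at 1 hr pi; tumour slices were also examined by ex vivo autoradiography.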

CC(C)C[C@H](NC(=O)C[C@H](O)[C@H](CC(C)C)NC(=O)[C@H](Cc1c[nH]cn1)NC(=O)CNC(=O)[C@@H](NC(=O)[C@H](C)NC(=O)[C@H](Cc1c[nH]c2ccccc12)NC(=O)[C@H](CCC(N)=O)NC(=O)[C@@H](Cc1ccccc1)NC(=O)COCCOCCNC(=O)CN1CCN(CC(=O)O)CCN(CC(=O)O)CCN(CC(=O)O)CC1)C(C)C)C(N)=O [^177Lu-DOTA-PEG2-RM26, metal not drawn]
Intact radiopeptide, 5 min pi (+ phosphoramidon) [1]: > 96%
Intact radiopeptide, 5 min pi [1]: 64.7 ± 4.6%

CC(C)C[C@H](NC(=O)C[C@H](O)[C@H](CC(C)C)NC(=O)[C@H](Cc1c[nH]cn1)NC(=O)CNC(=O)[C@@H](NC(=O)[C@H](C)NC(=O)[C@H](Cc1c[nH]c2ccccc12)NC(=O)[C@H](CCC(N)=O)NC(=O)[C@@H](Cc1ccccc1)NC(=O)COCCOCCNC(=O)CCC(C(=O)O)N1CCN(CC(=O)O)CCN(CC(=O)O)CCN(CC(=O)O)CC1)C(C)C)C(N)=O (stereo partly drawn) [^177Lu-DOTAGA-PEG2-RM26, metal not drawn]
Median survival compared with controls (PC-3 xenografts [2]; 6 cycles iv every second day, n=11-12): significant prolongation of median survival
Tumor growth (PC-3 xenografts [2]; 6 cycles, 200 pmol/60 MBq, +PA): significant inhibition of tumor growth
Intact radiopeptide, 5 min pi (+ phosphoramidon) [1]: > 98%
Intact radiopeptide, 5 min pi [1]: 70.7 ± 3.1%
Decrease of tumor uptake (PC-3 xenografts [3]): fourfold
Estimated absorbed dose to the kidneys (PC-3 xenografts [4]): 5 Gy
Estimated absorbed dose to the tumor (PC-3 xenografts [4]): 11 Gy
Increase of pancreatic uptake with PA (PC-3 xenografts [5]; 50 pmol, PA vs control): threefold
Increase of tumor uptake with PA (PC-3 xenografts [5]; 50 pmol, PA vs control): 1.6 fold
Amplification of tumor uptake with PA (PC-3 xenografts [5]; PA coinjection): 60%
Decrease of tumor uptake (PC-3 xenografts [6]): threefold

CC(C)C[C@H](NC(=O)C[C@H](O)[C@H](CC(C)C)NC(=O)[C@H](Cc1c[nH]cn1)NC(=O)CNC(=O)[C@@H](NC(=O)[C@H](C)NC(=O)[C@H](Cc1c[nH]c2ccccc12)NC(=O)[C@H](CCC(N)=O)NC(=O)[C@@H](Cc1ccccc1)NC(=O)COCCOCCNC(=O)CCC(C(=O)O)N1CCN(CC(=O)O)CCN(CC(=O)O)CC1)C(C)C)C(N)=O (stereo partly drawn) [^177Lu-NODAGA-PEG2-RM26, metal not drawn]
Intact radiopeptide, 5 min pi (+ phosphoramidon) [1]: > 96%
Intact radiopeptide, 5 min pi [1]: 64.0 ± 2.0%
